One series concerns bone marrow. The series is described as follows: In vivo micronucleus assay. Also noted: species or system rat. The conditions noted are these: 20 mg/kg bw once by oral gavage. The procedure, abridged: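 Female rats were dosed twice by oral gavage, 24 h apart, with vehicle or 87.5, 175 or 350 mg/kg bw. Cyclophosphamide 20 mg/kg bw was given once by gavage as positive control. Five groups of five animals. Micronuclei and the PCE/NCE ratio were scored.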

A short description of series [1]: Residues of EQ and metabolites/TPs in piglet tissues. The class given is in vivo. As to conditions: piglets.
Series [2] in a line: Residues of EQ and metabolites/TPs in cattle tissues. In kind it is in vivo.
The conditions of series [3]: ref Regulation (EC) No 1272/2008; cited from earlier work.

Turning to `O=P1(N(CCCl)CCCl)NCCCO1` (stereo not drawn) [Cyclophosphamide, cyclophosphamide], the “number of micronuclei (positive control)” value in the series with bone marrow was “statistically significant increase”.
Turning to `CCOC1=CC(=O)C2=NC(C)(C)C=C(C)C2=C1` [Metabolite A, 6‐ethoxy‐2,2,4‐trimethyl‐quinolin‐8‐one], the residue in muscle result in series [1] (control feed (0 mg EQ/kg), 42 days, mean ± SD, LOQs as above) is on record as “˂ LOQ”; in series [1] (feed with 50 mg EQ/kg for 42 days, LOQs 1.5 to 2 µg EQ, EQDM, metabolite A/kg, 0.5 µg EQI/kg), “˂ LOQ”. Further, in series [2] (Holstein, bovine, liver, oral, 50 mg EQ/kg complete feed), the concentration at 42 days was 121 ng/g. In addition, the “residue in muscle, highest value” in series [2] (cattle, control (0 mg EQ/kg feed), 42 days, LOQs as above) is reported as “˂ LOQ”.
For `CCOc1ccc(N)cc1` [p‐phenetidine], the “germ cell mutagenicity classification” value in series [3] is “Muta. 2”.

Values taken from PMC8892239 (EFSA Journal, 2022).
